High-throughput results as filed in PubChem.
In the library only some 4.5% were active in any assay of this set; here they are far more common.
RGS4 block: RGS4 inhibitors, primary screen, cell-based, HEK293 M3R inducible RGS4, calcium flux; AID 463165, 2010; 310,000 tested, 0.45% active; Fluo-4 calcium flux; stronger effect = higher value; triggered by carbachol at its EC20; B-score at 10 µM;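 active = B-score, a plate-corrected calcium signal, over three deviations above library mean, with baseline fluorescence within five deviations of library mean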;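 also: RGS4 expression induced by doxycycline in cells with stable M3 receptor; B-score is computed from the integrated fluorescence ratio over baseline after carbachol; higher B-score means a larger calcium signal and so more RGS4 inhibition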
Target sequence (P49798 whole entry, looked up): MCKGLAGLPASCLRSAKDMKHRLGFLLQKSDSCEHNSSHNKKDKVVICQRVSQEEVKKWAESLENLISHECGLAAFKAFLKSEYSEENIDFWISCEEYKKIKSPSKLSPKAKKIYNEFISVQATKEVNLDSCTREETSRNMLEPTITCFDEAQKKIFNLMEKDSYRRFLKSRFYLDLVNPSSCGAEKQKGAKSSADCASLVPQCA
RGS4 act: RGS4 potentiators or activators, primary screen, cell-based, HEK293 M3R inducible RGS4, calcium flux; carbachol calcium flux Fluo4; stronger effect = lower value; B-score at 10 µM; 310,000 tested, 0.92% active; AID 463111, 2010;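 active = B-score of the integrated calcium signal more than 4 SD below the library mean, with starting fluorescence not abnormally high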;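 also: negative B-score means reduced calcium response which marks RGS4 activation or potentiation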
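System – HEK293 FlpIn-TREx cells, stable M3R, doxycycline-inducible RGS4 · Reagent – ECmax carbachol challenge · Times – compound preincubation 20 min at room temperature before agonist · Technique – Fluo4 fluorescence kinetic imaging of calcium · Measure – B score of integrated Fluo4 ratio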
MrgX1 antag: antagonists of human MrgX1 receptor, primary screen, HEK293 cells, Fluo-4 calcium flux; BAM8-22 antagonism; stronger effect = lower value; B-score at 10 µM; 310,000 tested, 1.3% active; Mas-related G-protein coupled receptor member X1 (Homo sapiens), Q96LB2; AID 588676, 2011;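 active = calcium-response B-score plate-corrected more than 3 library SD below zero, starting fluorescence within 5 deviations, no agonist response on first addition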;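 also: peak minus trough fluorescence over baseline after final BAM8-22 challenge near maximal dose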
MrgX1 agonist: agonists of human MrgX1 receptor, primary screen, HEK293 cells, Fluo-4 calcium flux; B-score at 10 µM; Mas-related G-protein coupled receptor member X1 (Homo sapiens), Q96LB2; AID 588627, 2011; 310,000 tested, 0.44% active; Fluo-4 calcium fluorescence, agonist mode; stronger effect = higher value;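 active = calcium response B-score plate-corrected fluorescence ratio at least 3 library SD, with starting fluorescence B-score inside 5 SD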
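Test system: HEK293 cells stably expressing human MrgX1 receptor; Input: fifteen thousand cells per well; Dosing: compound delivered in addition one of three; Schedule: overnight seeding, then 1 h dark dye loading; Technique: Fluo-4 NW calcium fluorescence; Measure: B-scored fluorescence response ratio; Controls: positive and negative controls per plate.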
PHOSPHO1 inh: PubChem AID 1565; Phosphoethanolamine/phosphocholine phosphatase (Homo sapiens), Q8TCT1; inhibition, % at 13.3 µM; recombinant PHOSPHO1, absorbance phosphatase assay; 290,000 tested, 1.1% active; in the data active = inhibition above about 60%
Target sequence (Q8TCT1 whole entry, looked up): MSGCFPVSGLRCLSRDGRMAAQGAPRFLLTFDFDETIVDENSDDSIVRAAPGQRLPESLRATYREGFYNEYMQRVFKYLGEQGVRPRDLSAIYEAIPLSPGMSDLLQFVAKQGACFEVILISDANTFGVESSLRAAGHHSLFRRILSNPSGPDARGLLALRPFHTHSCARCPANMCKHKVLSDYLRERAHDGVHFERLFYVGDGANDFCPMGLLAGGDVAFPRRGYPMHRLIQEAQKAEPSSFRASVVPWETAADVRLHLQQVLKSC
MrgX1 allo act: positive allosteric modulators of MrgX1, primary screen, HEK293 cells, Fluo-4 calcium flux. Mas-related G-protein coupled receptor member X1 (Homo sapiens), Q96LB2. FDSS; stronger effect = higher value. B-score at 10 µM. 310,000 tested, 0.63% active. AID 588675, 2011;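 active = plate-corrected calcium response at least 3 library SD above typical, normal starting fluorescence, not activating the receptor alone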;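 also: compound read alongside a low EC10 to EC30 dose of BAM8-22 agonist; peak minus trough fluorescence over baseline measured at the second addition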
MrgX1 antag conf: MrgX1 receptor antagonists, duplicate retest, confirmation, HEK293 cells, Fluo-4 calcium flux | BAM8-22 calcium flux; stronger effect = lower value | shares compounds with MrgX1 antag | 2,300 tested, 19% active | remaining BAM8-22 calcium response % of control (stronger effect = lower value), % at 10 µM | AID 602420, 2012;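 active = remaining agonist calcium response no higher than 100% minus 3 SD of agonist-only control wells, with starting fluorescence near control levels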;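 also: agonist BAM8-22 given at a near maximal EC90 to ECmax level; peak minus minimum fluorescence divided by baseline after agonist addition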
HEK293 Ca flux: nonspecific calcium signal in parental HEK293, confirmation, counter-screen for MrgX1 antagonist project, parental HEK293 cells, Fluo-4 calcium flux; shares compounds with MrgX1 antag; Fluo-4 calcium fluorescence, FDSS; fluorescence ratio F(max-min)/F0 at 10 µM; 4,000 tested, 2% active;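 active = duplicate-averaged calcium fluorescence ratio at least three times the standard deviation of buffer wells, a nonspecific response in parental cells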
HEK293 Ca counter: calcium response in parental HEK293 cells, primary screen, counter-screen for MrgX1 allosteric activator project, cell-based, Fluo-4 calcium flux, duplicate; Fluo-4 fluorescence ratio; stronger effect = higher value; fluorescence ratio F(max-min)/F0 at 10 µM; shares compounds with MrgX1 antag; 4,000 tested, 0.4% active;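 active = calcium fluorescence ratio, averaged over duplicates, at least 3 SD of the buffer-well ratio, meaning a nonspecific response in receptor-free cells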;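 also: untransfected parental HEK293 lacking MrgX1 used as counterscreen for MrgX1 allosteric activators; fluorescence change taken during the second addition on a kinetic imager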
HEK293 Ca cntr2: calcium response in parental HEK293 cells, primary screen, counter-screen for MrgX1 agonist project, cell-based, Fluo-4 calcium flux, duplicate, agonist mode | Fluo-4 calcium fluorescence (FDSS); stronger effect = higher value | fluorescence ratio F(max-min)/F0 at 10 µM | shares compounds with MrgX1 antag | 4,000 tested, 8.7% active;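 active = calcium fluorescence ratio at least three times the spread of buffer wells, meaning a non-specific response in parental cells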
A number is an active result; – = inactive; · = no result shown.

SMILES	RGS4 block	RGS4 act	MrgX1 antag	MrgX1 agonist	PHOSPHO1 inh	MrgX1 allo act	MrgX1 antag conf	HEK293 Ca flux	HEK293 Ca counter	HEK293 Ca cntr2
CC1=N/C(=C\c2ccc([N+](=O)[O-])cc2)C(=O)N1c1ccc(Cl)cc1	–	–	–	–	–	–	·	·	·	·
O=C(CCCSc1nc2ccccc2[nH]1)N1CCN(c2ccc([N+](=O)[O-])cc2)CC1	–	–	–	–	–	–	·	·	·	·
O=C(CCS(=O)(=O)c1ccccc1)NC1CCCCC1	–	–	–	–	–	–	·	·	·	·
CCN(CC)c1nc2c(c(=O)n(C)c(=O)n2C)n1CCCc1ccccc1	–	–	–	–	–	–	·	·	·	·
Cc1ccc(CCC(=O)Nc2ccc(C#N)cc2)o1	–	–	–	–	–	–	·	·	·	·
CCN(Cc1ccccc1)S(=O)(=O)c1ccc2oc(C(=O)O)c(C)c2c1	–	–	-5.19	–	–	–	–	–	–	–
NC(=S)c1cc2ccc(O)cc2oc1=O	–	–	·	·	–	·	·	·	·	·
CC(C)C(c1nnnn1C1CCCC1)N1CCCc2ccccc21 (stereo not drawn)	–	–	-6.05	–	–	–	–	–	–	–
Cc1cc(=O)oc2c(C)c(OC(C)C(=O)NC(Cc3c[nH]c4ccc(O)cc34)C(=O)O)ccc12 (stereo not drawn)	–	–	-5.5	–	–	–	–	–	–	–
Cc1ccc(NC(=S)NCCc2ccccc2)c(C)c1	–	–	-5.2	–	–	–	–	–	–	–
Clc1c(Cl)c(Cl)c2n[nH]nc2c1Cl	–	–	-7	–	–	–	–	–	–	–
COc1cc(S(=O)(=O)N2CCOCC2)ccc1NC(=O)CN1c2cccc3cccc(c23)S1(=O)=O	–	–	-8.38	–	–	–	–	–	–	–
COc1cccc(CN2CCC(C(=O)N3CCN(c4ccccc4F)CC3)CC2)c1OC	–	–	-9.2	–	–	–	–	–	–	–
COCCN(C(=O)COC(=O)/C=C/c1cccs1)c1c(N)n(Cc2ccccc2)c(=O)[nH]c1=O	–	–	-11.6	–	·	–	69.0%	–	–	–
COc1ccc(S(=O)(=O)N(CCc2ccccc2)CC(N)=O)cc1	–	–	-5.44	–	–	–	–	–	–	–
O=C(NCCCN1CCCC1)c1cc2c(Cl)nc3ccccc3c2s1	–	–	-7.65	–	–	–	–	–	–	–
CC(C)CCNc1nc(N)c([N+](=O)[O-])c(NCCO)n1	–	–	–	–	–	–	·	·	·	·
COc1cccc(OCc2nnc(SCC(=O)NCc3ccco3)n2C)c1	–	–	–	–	–	–	·	·	·	·
O=C(NCCN1CCOCC1)c1ccc2c(c1)ncn2C1CCCCC1	–	–	-6.84	–	–	–	–	–	–	–
